Results from ChEMBL document CHEMBL2202977, “Optimization and structure-activity relationships of a series of potent inhibitors of methicillin-resistant Staphylococcus aureus (MRSA) pyruvate kinase as novel antimicrobial agents” (Bioorg Med Chem, 2012).
Values after ≈ are worked out from the molar mass of the structure shown.

Tests used:
Staphylococcus aureus [1] = experiment: Antimicrobial activity against Staphylococcus aureus ATCC 25923 after 24 hrs broth microdilution method; format: functional
Summary of the method: (§1)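 MIC taken as the minimum concentration giving >98% growth inhibition of the named S. aureus strain (RN4220, ATCC 25923 or ATCC 29213). Values are single determinations or averages of n determinations. Vancomycin was run as control.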

[2] = biological target: T1, Pyruvate kinase (Staphylococcus aureus (strain MRSA252)) (UniProt Q6GG09); experiment: Inhibition of methicillin-resistant Staphylococcus aureus 252 pyruvate kinase at 1 uM by LDH assay; conditions: Staphylococcus aureus subsp. aureus MRSA252
T1 sequence (whole entry): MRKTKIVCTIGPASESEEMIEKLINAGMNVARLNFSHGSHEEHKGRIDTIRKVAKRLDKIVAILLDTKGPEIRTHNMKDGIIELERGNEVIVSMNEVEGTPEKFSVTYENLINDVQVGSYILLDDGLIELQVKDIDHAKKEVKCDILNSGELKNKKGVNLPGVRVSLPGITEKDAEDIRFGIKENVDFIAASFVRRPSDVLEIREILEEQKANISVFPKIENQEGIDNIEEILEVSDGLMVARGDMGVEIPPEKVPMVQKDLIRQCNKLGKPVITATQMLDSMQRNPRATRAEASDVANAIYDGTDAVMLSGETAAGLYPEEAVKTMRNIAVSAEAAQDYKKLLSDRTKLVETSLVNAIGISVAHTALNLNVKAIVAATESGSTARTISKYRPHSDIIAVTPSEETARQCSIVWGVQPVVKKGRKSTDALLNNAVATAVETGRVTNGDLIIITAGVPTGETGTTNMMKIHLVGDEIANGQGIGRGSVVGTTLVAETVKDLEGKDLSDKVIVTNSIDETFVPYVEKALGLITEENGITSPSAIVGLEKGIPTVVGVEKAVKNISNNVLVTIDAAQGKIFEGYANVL
Summary of the method: (§2)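 MRSA pyruvate kinase activity was measured by a previously described procedure. IC50 was calculated from triplicate 15-point titrations, or averaged over n such determinations. Where no IC50 was obtained, the value is % inhibition at the highest concentration tested.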

Pyruvate kinase = biological target: T2, Pyruvate kinase (Staphylococcus aureus (strain MRSA252), UniProt Q6GG09); experiment: Inhibition of methicillin-resistant Staphylococcus aureus 252 pyruvate kinase by LDH assay; parameters: species or system Staphylococcus aureus subsp. aureus MRSA252; summary of the method: as §2
T2 sequence (Q6GG09 whole entry): T1 sequence (whole entry)

[3] = biological target: Pyruvate kinase PKLR (Homo sapiens) (UniProt P30613); experiment: Inhibition of human pyruvate kinase R at 10 uM by LDH assay
Chain of Pyruvate kinase PKLR (Homo sapiens) (P30613 whole entry, looked up, canonical isoform): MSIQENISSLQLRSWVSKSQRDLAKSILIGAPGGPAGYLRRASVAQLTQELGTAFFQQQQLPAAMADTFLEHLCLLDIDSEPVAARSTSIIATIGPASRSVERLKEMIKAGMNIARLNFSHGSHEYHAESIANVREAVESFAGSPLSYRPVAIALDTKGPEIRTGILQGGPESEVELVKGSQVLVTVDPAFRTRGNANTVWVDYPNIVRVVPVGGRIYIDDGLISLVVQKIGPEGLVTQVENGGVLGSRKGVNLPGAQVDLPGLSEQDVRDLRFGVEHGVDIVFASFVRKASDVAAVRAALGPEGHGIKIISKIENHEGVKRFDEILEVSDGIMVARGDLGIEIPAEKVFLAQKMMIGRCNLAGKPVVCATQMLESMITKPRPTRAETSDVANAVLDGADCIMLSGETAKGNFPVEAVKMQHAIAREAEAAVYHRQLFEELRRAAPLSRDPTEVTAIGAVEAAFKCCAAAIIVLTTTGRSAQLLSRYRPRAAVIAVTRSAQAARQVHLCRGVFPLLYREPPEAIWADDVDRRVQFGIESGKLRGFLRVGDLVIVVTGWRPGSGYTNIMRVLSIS
Summary of the method: (§3)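 Selected compounds were tested against mammalian PK isoforms M1, M2, R and L at the highest concentration, 10 µM. Results are given as percent inhibition.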

[4] = biological target: Pyruvate kinase PKM (Homo sapiens) (UniProt P14618); experiment: Inhibition of human pyruvate kinase M2 at 10 uM by LDH assay; summary of the method: as §3
Chain of Pyruvate kinase PKM (Homo sapiens) (P14618 2-531 limits assumed): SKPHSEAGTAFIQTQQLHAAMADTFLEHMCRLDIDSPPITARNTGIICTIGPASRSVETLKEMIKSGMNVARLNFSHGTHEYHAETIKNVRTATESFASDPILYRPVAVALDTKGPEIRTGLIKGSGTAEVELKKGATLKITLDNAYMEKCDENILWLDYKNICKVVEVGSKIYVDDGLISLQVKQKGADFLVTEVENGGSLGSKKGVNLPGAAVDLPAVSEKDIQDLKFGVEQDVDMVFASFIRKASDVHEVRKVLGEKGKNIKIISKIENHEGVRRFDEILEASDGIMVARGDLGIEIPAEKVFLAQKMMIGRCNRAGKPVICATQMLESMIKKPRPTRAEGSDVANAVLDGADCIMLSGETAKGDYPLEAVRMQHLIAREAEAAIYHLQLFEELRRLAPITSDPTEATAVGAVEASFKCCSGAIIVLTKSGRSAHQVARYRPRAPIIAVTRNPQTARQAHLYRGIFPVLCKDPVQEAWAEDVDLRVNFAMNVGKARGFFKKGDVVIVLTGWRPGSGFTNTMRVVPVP

[5] = biological target: T1, Pyruvate kinase (Staphylococcus aureus (strain MRSA252)); experiment: Inhibition of methicillin-resistant Staphylococcus aureus 252 pyruvate kinase at 10 uM by LDH assay; conditions: Staphylococcus aureus subsp. aureus MRSA252; summary of the method: as §2
[6] = biological target: Pyruvate kinase PKM (Homo sapiens) (UniProt P14618); experiment: Inhibition of human pyruvate kinase M1 at 10 uM by LDH assay; summary of the method: as §3
[7] = biological target: Pyruvate kinase PKLR (Homo sapiens) (UniProt P30613); experiment: Inhibition of human pyruvate kinase L at 10 uM by LDH assay; summary of the method: as §3
Staphylococcus aureus [8] = experiment: Antimicrobial activity against Staphylococcus aureus ATCC 29213 after 24 hrs broth microdilution method; format: functional; summary of the method: as §1
Staphylococcus aureus [9] = experiment: Antimicrobial activity against Staphylococcus aureus RN4220 after 24 hrs broth microdilution method; format: functional; summary of the method: as §1
THP-1 [10] = experiment: Cytotoxicity against human THP1 cells assessed as cell death at 25 uM after 24 hrs by MTS assay; format: cell-based; conditions: thp-1, 24 h
Summary of the method: (§4)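 THP-1 cells were exposed to test agent at 25 µM and 6.25 µM. Read-out was percentage of dead cells.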

THP-1 [11] = experiment: Cytotoxicity against human THP1 cells assessed as cell death at 6.25 uM after 24 hrs by MTS assay; format: cell-based; conditions: thp-1, 24 h; summary of the method: as §4

Compound	IC50 (Pyruvate kinase)	inhibition [3]	inhibition [4]	inhibition [5]	inhibition [6]	inhibition [7]	MIC>98 (Staphylococcus aureus [8])	MIC>98 (Staphylococcus aureus [9])	other results
COc1c(Br)cc(Br)cc1C(=O)N/N=C(\C)c1cc2ccccc2[nH]1	–	–	–	–	–	–	–	–	MIC>98 (Staphylococcus aureus [1]): >93 µg/mL; inhibition [2]: 57%
C/C(=N\NC(=O)c1cc(Br)ccc1O)c1cc2ccc(Br)cc2[nH]1	24 nM	–	–	–	–	–	–	–	MIC>98 (Staphylococcus aureus [1]): >64 µg/mL
CCC(=NNC(=O)c1cc2ccccc2cc1O)c1cc2cc(Br)ccc2n1C (mixture of isomers)	79 nM	-0.6%	-0.8%	97.7%	0%	-5.6%	1 µg/mL	–	–
C/C(=N\NC(=O)c1cc2ccccc2cc1O)c1cc2cc(Br)ccc2[nH]1	26 nM	–	–	–	–	–	>64 µg/mL	–	–
C/C(=N\NC(=O)c1cc(Br)ccc1O)c1cc2c(F)c(F)c(F)cc2[nH]1	15 nM	–	–	–	–	–	>85 µg/mL	–	–
COc1ccc(Br)cc1C(=O)N/N=C/c1cc2ccccc2[nH]1	451 nM	–	–	–	–	–	>64 µg/mL	–	–
C/C(=N\NC(=O)c1cc2ccccc2cc1O)c1cc2ccccc2[nH]1	42 nM	–	–	–	–	–	>64 µg/mL	–	–
CC/C(=N\NC(=O)c1cc2ccccc2cc1O)c1cc2c(F)c(F)c(F)cc2[nH]1	31 nM	–	–	–	–	–	>64 µg/mL	–	–
COc1ccc(Br)cc1C(=O)N(C)/N=C(\C)c1cc2ccccc2[nH]1	–	–	–	–	–	–	–	–	MIC>98 (Staphylococcus aureus [1]): >80 µg/mL; inhibition [2]: 33%
CC/C(=N\NC(=O)c1cc(Br)ccc1O)c1cc2cc(Br)ccc2[nH]1	49 nM	–	–	–	–	–	4 µg/mL (≈ 8.6 µM)	–	–
CC(=NNC(=O)c1cc2ccccc2cc1O)c1cc2cc(Br)ccc2n1C (mixture of isomers)	115 nM	–	–	–	–	–	>64 µg/mL	–	–
CCOCOc1ccccc1C(=O)N/N=C(\C)c1cc2cc(Br)ccc2[nH]1	251 nM	–	–	–	–	–	>64 µg/mL	–	–
C/C(=N\NC(=O)c1cc(Br)ccc1O)c1cc2cc(-c3ccccc3)ccc2[nH]1	–	–	–	–	–	–	–	>90 µg/mL	inhibition [2]: 0%
CC/C(=N\NC(=O)c1cc2ccccc2cc1O)c1cc2c(F)c(F)c(F)cc2n1C	52 nM	–	–	–	–	–	32 µg/mL (≈ 75.2 µM)	–	–
COc1ccc(Br)cc1C(=O)N/N=C(\C)c1cc2ccccc2[nH]1	182 nM	31.9%	16.1%	83.4%	29%	27.2%	–	>193 µg/mL	–
C/C(=N\NC(=O)c1cc(Cl)ccc1O)c1cc2ccccc2[nH]1	–	–	–	–	–	–	–	>64 µg/mL	inhibition [2]: 36%
C#CCOc1ccccc1C(=O)N/N=C(\C)c1cc2cc(Br)ccc2[nH]1	64 nM	24%	2.5%	93.2%	20.2%	23.1%	–	>205 µg/mL	–

Compound	IC50 (Pyruvate kinase)	inhibition [3]	inhibition [4]	inhibition [5]	inhibition [6]	inhibition [7]	MIC>98 (Staphylococcus aureus [8])	MIC>98 (Staphylococcus aureus [9])	other results
CC(=NNC(=O)c1cc(Br)ccc1O)c1cc2cc(O)ccc2n1C (mixture of isomers)	–	–	–	–	–	–	–	–	MIC>98 (Staphylococcus aureus [1]): >64 µg/mL; inhibition [2]: 54%
CC(=NNC(=O)c1cc(Br)ccc1O)c1cc2ccccc2n1C (mixture of isomers)	381 nM	2.6%	0.4%	96.3%	-3.7%	–	7.7 µg/mL	–	–
CC/C(=N\NC(=O)c1cc2ccccc2cc1O)c1cc2cc(Br)ccc2[nH]1	18 nM	-3.4%	3%	99.6%	5.6%	-0.2%	16 µg/mL (≈ 36.7 µM)	–	–
CC(=NNC(=O)c1cc(I)ccc1O)c1cc2ccccc2n1C (mixture of isomers)	483 nM	4.7%	-2%	94.2%	-5.3%	4.4%	–	5.4 µg/mL	–
C/C(=N\NC(=O)c1cc(Br)ccc1O)c1nc2ccccc2[nH]1	91 nM	-1.4%	6.7%	96.4%	7.6%	2.1%	–	>187 µg/mL	–
CC/C(=N\NC(=O)c1cc(Br)ccc1O)c1cc2ccccc2[nH]1	126 nM	4.8%	-2.4%	99.2%	6.6%	3.6%	–	9.7 µg/mL (≈ 25.1 µM)	–
C/C(=N\NC(=O)c1cc(Br)ccc1O)c1cc2ccccc2s1	286 nM	12.5%	-1.1%	96.4%	10.2%	7.3%	–	>195 µg/mL	–
C/C(=N\NC(=O)c1cc2ccccc2cc1O)c1cc2c(F)c(F)c(F)cc2n1C	59 nM	–	–	–	–	–	>64 µg/mL	–	–
Cn1c(C(=NNC(=O)c2cc(Br)ccc2O)c2ccccc2)cc2ccccc21 (mixture of isomers)	6040 nM	–	–	–	–	–	–	1.4 µg/mL	Activity (THP-1 [10]): 78%; Activity (THP-1 [11]): 19%
C/C(=N\NC(=O)c1cc(Br)ccc1O)c1cc2cc(Br)ccc2[nH]1	49 nM	10.7%	8.3%	72.2%	21.6%	6.8%	–	>226 µg/mL	–
CC(C)(C)/C(=N/NC(=O)c1cc(Br)ccc1O)c1cc2ccccc2[nH]1	–	–	–	0%	–	–	–	83 µg/mL (≈ 200 µM)	Activity (THP-1 [10]): 50%; Activity (THP-1 [11]): 42%
C/C(=N\NC(=O)c1cc(Br)ccc1O)c1cc2cc(O)ccc2[nH]1	214 nM	–	–	–	–	–	–	–	MIC>98 (Staphylococcus aureus [1]): >64 µg/mL
CCOc1ccc(Br)cc1C(=O)N/N=C(\C)c1cc2ccccc2[nH]1	63 nM	–	–	–	–	–	>64 µg/mL	–	–
CCC(=NNC(=O)c1cc(Br)ccc1O)c1cc2cc(Br)ccc2n1C (mixture of isomers)	168 nM	–	–	–	–	–	2 µg/mL	–	–
O=C(N/N=C/c1cc2ccccc2[nH]1)c1cc(Br)ccc1O	863 nM	-0.5%	-1.4%	89.9%	-7.2%	0.2%	–	>179 µg/mL	–
C/C(=N\NC(=O)c1cc(Br)ccc1O)c1cc2cc(F)ccc2[nH]1	49 nM	-1.6%	0.4%	97%	-4.6%	-0.5%	–	>195 µg/mL	–
CC(=NNC(=O)c1cc(Br)ccc1O)c1cc2c(F)c(F)c(F)cc2n1C (mixture of isomers)	55 nM	–	–	–	–	–	2 µg/mL	–	–
